Assay outcomes as filed in PubChem.
NadD inh = inhibitors of S. aureus NadD, primary screen, biochemical, colorimetric, uHTS; hit rate 0.78% among 360,000; Nicotinate-nucleotide adenylyltransferase NadD (Staphylococcus aureus N315); AID 602399, 2012; inhibition, % at 20 µM; purified NadD enzyme, colorimetric absorbance read-out; in the data active = inhibition above about 26%
LMPTP block = LMPTP phosphatase inhibitors, primary screen, biochemical, fluorescence intensity, uHTS | hit rate 0.22% among 360,000 | Low molecular weight phosphotyrosine protein phosphatase (Homo sapiens), P24666 | inhibition, % at 20 µM | recombinant LMPTP-A, OMFP fluorogenic substrate;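 active = compounds that cut the enzyme signal by at least half of the control window in the single-dose screen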;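 also: plate controls were DMSO wells with enzyme plus substrate for no effect and substrate without enzyme for full effect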
Target sequence (P24666 whole entry, looked up): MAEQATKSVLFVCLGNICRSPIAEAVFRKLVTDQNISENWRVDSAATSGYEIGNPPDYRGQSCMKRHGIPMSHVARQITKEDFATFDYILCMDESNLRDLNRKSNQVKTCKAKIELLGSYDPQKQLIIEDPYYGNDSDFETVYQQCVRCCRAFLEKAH
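Test system – LMPTP-A enzyme · Amount – LMPTP-A at 0.625 nM final in the reaction · Buffer or medium – Bis-Tris pH 6.0, DTT, detergent · Reagent – OMFP 400 µM · Doses – single 20 µM dose · Schedule – reaction 50 min, room temperature, dark · Detection – fluorescence intensity of OMFP turnover product · Evaluation – percent inhibition versus substrate-only and uninhibited controls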
rCAG binder = binders of r(CAG) RNA repeats, primary screen, biochemical, fluorescence. hit rate 1.3% among 370,000. AID 651821, 2012. r(CAG) RNA repeat, TO-PRO-1 dye displacement fluorescence. inhibition, % at 3 µM;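 active = inhibition above the plate cutoff, the mean of all test compounds on that plate plus 3 SD, cut at about 35% in these data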;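 also: 0% = DMSO alone and 100% = 100 µM mitoxantrone as full dye displacement; higher means more dye released from RNA so lower well fluorescence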
STEP inh = STEP phosphatase inhibitors, primary screen, biochemical, fluorescence intensity, uHTS; Tyrosine-protein phosphatase non-receptor type 5 (Homo sapiens), P54829; recombinant STEP, OMFP fluorogenic substrate; inhibition, % at 20 µM; hit rate 0.25% among 360,000; AID 588621, 2011;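 active = inhibition at 20 µM, scaled per plate between control wells, above about 37%, limit read from the data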;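 also: 0% = DMSO with enzyme and substrate and 100% = substrate only without enzyme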
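Measure: Control-normalized % inhibition with plate pattern correction | Test system: STEP phosphatase, cell-free reaction | Medium: pH 6.0 Bis-Tris with DTT and Tween 20 | Technique: Fluorescence, 480/540 nm | Times: Reaction 20 min, ambient temperature | Doses: Single compound dose of 20 µM, 1% DMSO final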
Scp1 inh = Scp-1 phosphatase inhibitors, primary screen, biochemical, colorimetric, uHTS; Carboxy-terminal domain RNA polymerase II polypeptide A small phosphatase 1 (Homo …; AID 493091, 2011; Recombinant Scp1, phosphopeptide, malachite green phosphate absorbance; hit rate 0.88% among 340,000; inhibition, % at 20 µM;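 active = inhibition above about 50% at 20 µM, limit read from the data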;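 also: plate controls were DMSO wells with enzyme for no effect and wells lacking enzyme for full effect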
Target sequence (Q9GZU7 76-261 limits assumed): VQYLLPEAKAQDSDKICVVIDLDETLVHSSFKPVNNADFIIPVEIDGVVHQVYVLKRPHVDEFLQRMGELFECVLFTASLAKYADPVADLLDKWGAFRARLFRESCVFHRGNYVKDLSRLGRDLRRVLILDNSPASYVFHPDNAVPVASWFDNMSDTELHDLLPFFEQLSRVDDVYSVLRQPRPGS
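Test system: SCP-1 catalytic domain; Buffer or medium: Acidic Tris acetate buffer with magnesium and detergent; Also added: Phosphorylated 17-residue peptide substrate; Compound: single 20 µM dose, 1% DMSO; Schedule: enzyme reaction 45 min at room temperature, colour 5 min, stabilisation 30 min; Signal: Phosphate-binding colour reagent, absorbance read at 630 nm.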
Scp-1 conf = Scp-1 phosphatase inhibitors, retest, confirmation, biochemical, colorimetric, single concentration | shares compounds with Scp1 inh | recombinant SCP-1 catalytic domain, phosphate release, malachite green absorbance | inhibition, % at 20 µM | hit rate 61% among 2,500 | AID 540281, 2011;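 also: plate controls were DMSO with enzyme for no effect and buffer wells lacking enzyme for full effect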
MG interference = colorimetric readout interference by compounds, confirmation, artefact control for Scp-1 inhibitor project, biochemical, single concentration | shares compounds with Scp1 inh | Colorimetric interference counterscreen, malachite green absorbance 630 nm | apparent inhibition (interference), % at 20 µM | 2,500 tested, under 10 active;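 also: compounds added after enzyme reaction finished so only phosphate colour detection is probed; plate controls were DMSO wells with completed Scp-1 reaction for no effect and substrate wells lacking enzyme for full effect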
Scp-1 Tm shift = Scp-1 binding by thermal shift, confirmation, orthogonal assay for Scp-1 inhibitor project, biophysical, differential scanning fluorimetry; shares compounds with Scp1 inh; AID 540329, 2011; Recombinant SCP1, Sypro Orange thermal shift Tm; hit rate 25% among 1,500; thermal shift relative to vanadate control, % at 40 µM;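 active = substances whose mean melting-temperature shift, as a percentage of the reference inhibitor's shift, reaches about 5.3%, limit read from the data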;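 also: 0% = Tm of DMSO wells and 100% = Tm with sodium orthovanadate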
Numbers without * were called inactive; · = no result given. Only some compounds are listed: those with a hit (about 2.6% of all), similar ones and a draw of the others.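 The calls were made as follows, unless noted: active = inhibition of at least 30% at 20 µM; inactive = the rest.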

SMILES	NadD inh	LMPTP block	rCAG binder	STEP inh	Scp1 inh	Scp-1 conf	MG interference	Scp-1 Tm shift
C[N+]1(C)CC2([N+](=O)[O-])CC=C(Oc3ccccc3)C([N+](=O)[O-])(C2)C1 (stereo not drawn)	11.8	-0.2	-1.6	2.0	97.4*	87.1*	-14.5	-28.0
COCCn1c(C)cc(C(=O)COC(=O)c2cc3c(s2)CCC3)c1C	16.0	7.9	2.7	-1.5	51.6*	70.4*	-9.8	-21.5
N=C1/C(=C/c2ccc(Br)o2)C(=O)N=C2SC(CC(=O)N3CCCC3)=NN12	11.8	8.8	22.2	9.0	87.9*	58.0*	-9.6	8.1*
CCN(C(=O)COC(=O)c1ccc(Sc2ncn[nH]2)c([N+](=O)[O-])c1)c1ccccc1C	·	·	13.0	·	·	·	·	·
Cn1c(=O)c(C(=O)CN2CC(=O)Nc3ccccc32)c(N)n(Cc2ccccc2)c1=O	-0.6	0.0	2.2	-0.5	-7.1	-7.1	-10.6	·
CCNC(=S)NNC(=O)c1cnccn1	·	·	1.2	·	·	·	·	·
O=C(CC1Sc2ccccc2NC1=O)Nc1cccc(C(=O)O)c1 (stereo not drawn)	-3.6	0.8	8.1	1.7	59.9*	36.3*	-20.3	-4.2
C=CCn1c(COc2ccc(F)cc2)nnc1SCC(=O)NC(=O)NCc1ccco1	14.2	15.5	2.0	3.9	61.0*	56.0*	-9.5	-15.7
COc1ccc(OCCC(=O)OCC(=O)NCc2ccco2)cc1	7.3	3.4	1.7	5.1	86.0*	72.4*	-5.2	-12.2
COC(=O)C[C@H]1CC[C@@H]2[C@@H](COc3ccc(NC(=O)C4CCCCC4)cc3C(=O)N2C)O1	·	·	0.3	·	·	·	·	·
CCN(C(=O)COC(=O)c1[nH]c(C)c(C(C)=O)c1C)C1CCS(=O)(=O)C1 (stereo not drawn)	-3.3	-0.9	2.0	-5.0	69.9*	-5.6	-6.5	·
O=C(O)C(C(=O)/C=C/c1ccco1)=C1SCCS1	6.5	10.4	15.8	10.1	55.1*	63.2*	-2.1	3.5
COc1ccc(Cc2nnc(NC(=O)Nc3ccc(F)cc3)s2)cc1	6.1	-2.0	33.6	2.2	0.1	·	·	·
N=C1C(c2nc(-c3cccc([N+](=O)[O-])c3)cs2)=C(O)CN1NC(=O)c1ccco1	11.7	47.7	21.7	10.4	68.5*	-9.3	-15.1	·
CCCCC(=O)OCC(=O)c1ccc(OCC)cc1	-2.2	-0.8	-4.8	1.2	-6.8	·	·	·
Cc1[nH]c2ccccc2c1C(=O)CNc1nccs1	0.0	1.2	-2.0	0.1	96.2*	-5.6	-6.5	·
COc1ccccc1N1CCN(C(=O)c2cc3c(s2)CCC3)CC1	6.7	18.8	4.3	6.7	85.2*	20.4	-14.8	·
CC1CC(C)CN(CCCNS(=O)(=O)c2cc3c(cc2Br)CCN3C(=O)C2CC2)C1 (stereo not drawn)	·	·	2.8	·	·	·	·	·
COCCCN1CCC2(CCC(c3ccccc3)CC2)C1=O (stereo not drawn)	·	·	-0.7	·	·	·	·	·
O=C(O)C(F)=C(c1ccccc1)c1ccccc1	-1.7	-3.0	1.0	1.7	52.0*	-10.5	-6.8	·
C[C@H](NC(=O)c1ncn2c1c(=O)[nH]c1ccccc12)c1ccccc1	1.9	0.0	4.1	-0.3	·	·	·	·
O=C(CSc1ncnc2sc3c(c12)CCC3)N1CCOCC1	-1.8	6.2	1.8	13.9	53.5*	56.2*	-9.8	0.5
COc1ccc([N+](=O)[O-])cc1CSc1ccccn1	10.1	-1.2	-7.4	-0.8	61.0*	-2.4	-8.7	·
COc1ccc(OC)c(Cc2nnc(CCC(=O)NCc3nc4ccccc4s3)o2)c1	-7.3	-0.1	-2.6	1.0	62.6*	-17.5	-12.8	·
COc1cccc(-c2nc(-c3ccccc3)[nH]c(=O)c2C#N)c1	0.7	-1.8	8.6	-5.6	43.5	·	·	·
SMILES	NadD inh	LMPTP block	rCAG binder	STEP inh	Scp1 inh	Scp-1 conf	MG interference	Scp-1 Tm shift
Cc1ccc2c(CC(=O)OCc3cc(=O)n4c(n3)sc3ccccc34)coc2c1	9.7	13.3	8.5	3.4	65.8*	68.2*	-17.2	-1.4
COc1ccc(S[C@]2(C(=O)N3CCOCC3)CC(=O)N(P(=O)(OC)OC)[C@@H]2c2ccc(OC)cc2)cc1	·	·	1.5	·	·	·	·	·
O=[N+]([O-])c1ccc(O)c(Nc2ncnc3ccc(Br)cc23)c1	8.8	26.1	1.5	25.2	75.4*	42.2*	-18.3	13.7*
CC(C)CN1C(=O)C[C@@]2(C(=O)N(C)c3ccc(NS(=O)(=O)c4ccc(F)cc4)cc32)C1c1ccccc1 (stereo partly drawn)	·	·	3.9	·	·	·	·	·
S=C1NC[C@H](Cc2ccccc2)N1CC1CCN(CCCC2CCCCC2)CC1	·	·	4.7	·	·	·	·	·
O=C(O)c1ccc(CNc2ccccc2C(=O)O)cc1	2.5	0.1	1.0	5.5	52.6*	54.1*	-4.0	-9.2
CCN(C[C@H]1[C@@H](c2ccc(C3=CCCC3)cc2)[C@H](CO)N1C(=O)c1cccnc1)S(=O)(=O)c1ccccc1[N+](=O)[O-]	·	·	12.8	·	·	·	·	·
O=C(NCc1cccc(F)c1)c1cccc2c1C(=O)c1ccc(N3CCOCC3)cc1S2(=O)=O	7.6	0.6	0.7	5.4	-0.2	·	·	·
C[C@H](O)[C@@H]1C(=O)N2CCc3c([nH]c4c(-c5ccc6c(c5)OCO6)cccc34)[C@@H]2C[C@@H]1N(C)C(=O)Nc1ccccc1	·	·	4.4	·	·	·	·	·
COC(=O)C[C@@H]1CC[C@@H]2[C@@H](COc3ccc(NC(=O)Nc4cccc(Cl)c4)cc3C(=O)N2C)O1	·	·	6.2	·	·	·	·	·
O=C(NCC1CCCO1)c1ccc(Br)s1 (stereo not drawn)	0.8	-0.2	-1.7	-1.4	1.1	·	·	·
CC1(C(=O)NS(=O)(=O)c2cccc(C#N)c2)CCN1C(=O)C1(c2ccc(Cl)cc2)CCC1 (stereo not drawn)	1.1	-0.5	30.0	-3.1	·	·	·	·
Cc1cccc(C)c1NC(=O)CS(=O)CC(=O)Nc1ccc(F)cc1F (stereo not drawn)	-3.9	-2.5	-4.3	0.2	-0.2	·	·	·
O=C(Nc1ccc(O)cc1)c1ccc2c(c1)C(=O)N(Cc1ccccc1)C2=O	1.7	2.9	8.9	-0.8	-11.8	·	·	·
CCCc1ccc(C(=O)NNC(=O)c2ccc(Cl)cc2)cc1	0.6	24.7	2.7	3.6	94.0*	74.0*	-14.5	-3.3
CCCCNC(=O)C[C@H]1C[C@@]2(C(=O)OC)C(=C[C@H](C(C)C)O[C@@H]2C2CC2)N(Cc2ccc3c(c2)OCO3)C1=O	·	·	3.1	·	·	·	·	·
CCOC(=O)C1CCCN(c2c(NCCN3CCCCC3CC)c(=O)c2=O)C1 (stereo not drawn)	0.3	0.3	-0.5	-2.0	56.8*	-2.4	-7.3	·
